Calls of active or inactive are those of the source. The calls are words filed in the database; no cut-off is given here.

For test [1], the system named is COLO 205. The test is described as follows: Induction of apoptosis in human COLO205 cells assessed as blebbing at 2 to 4 uM after 24 hrs by Hoechst staining-based confocal microscopic analysis. It counts as functional, cell-based. The gist of the method: (§1)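 Colo-205 cells on coverslips treated 24 h at 2 and 4 µM, 4% paraformaldehyde fixed 15 min, RNase-treated 30 min at 37 °C, Hoechst-stained; nuclear morphology (fragmentation, blebbing) by confocal microscopy versus untreated cells.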

Test [2] has as its system COLO 205. The test is described as follows: Induction of apoptosis in human COLO205 cells assessed as DNA fragmentation at 2 to 4 uM after 24 hrs by Hoechst staining-based confocal microscopic analysis. It counts as functional, cell-based. The essentials:
as §1

The test system of test [3] is COLO 205. The test is described as follows: Induction of apoptosis in human COLO205 cells assessed as caspase-3 activation at 2 uM after 24 hrs by Western blotting analysis. Type of test: functional, cell-based. The gist of the method: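 Colo-205 cells grown to 80% confluency, 2 µM final for 24 h; RIPA lysates with protease inhibitors, Bradford-quantified, 50 µg protein per lane on 12% SDS-PAGE, PVDF transfer, probed overnight at 4 °C for active caspase-3, β-actin as loading control, chemiluminescent detection.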
On the technique in general: Immunoblotting shows a protein as a band on a membrane.

The test system of test [4] is COLO 205. The test is described as follows: Induction of apoptosis in human COLO205 cells assessed as caspase-3 activation at 2 uM after 24 hrs by ELISA. It counts as functional, cell-based. The essentials:
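Colo-205 cells exposed 24 h at 2 µM; lysates in 2X reaction buffer with DTT plus caspase substrate, 1 h at 37 °C; fluorescence read at ex 400/em 505 nm; three independent experiments, mean ± S.D., versus untreated control.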
(In an ELISA, binding on a coated surface is turned into a signal by an enzyme label.)

For test [5], the system named is COLO 205. Nature of the test: Cell cycle arrest in human COLO205 cells assessed as accumulation at G2/M phase at 2 uM after 24 hrs by propidium iodide staining-based FACS flow cytometric analysis (reference value: 29.52%). It counts as functional. For orientation: In flow cytometry, cells or beads pass a laser one at a time.
Test [6] relates to COLO 205. Nature of the test: Cell cycle arrest in human COLO205 cells assessed as accumulation at S phase at 2 uM after 24 hrs by propidium iodide staining-based FACS flow cytometric analysis (reference value: 4.21%). Type of test: functional.
For test [7], the system named is COLO 205. Nature of the test: Cell cycle arrest in human COLO205 cells assessed as accumulation at G0/G1 phase at 2 uM after 24 hrs by propidium iodide staining-based FACS flow cytometric analysis (reference value: 65.23%). It counts as functional.
Test [8] deals with COLO 205. Nature of the test: Cytotoxicity against human COLO205 cells assessed as reduction in cellular ATP level at 2 uM after 24 hrs by bioluminescence assay. Type of test: functional, cell-based. The gist of the method: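 Colo-205 cells exposed 24 h at 2 µM, lysed in ice-cold RIPA, debris spun off at 4 °C; intracellular ATP in supernatant by luciferin-luciferase bioluminescence kit; three independent experiments, mean ± S.D., untreated control.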

For test [9], the system named is COLO 205. The test is described as follows: Cytotoxicity against human COLO205 cells assessed as viable cells at 2 uM after 24 hrs by trypan blue exclusion assay. Type of test: functional, cell-based. The gist of the method: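 Colo-205 cells treated 24 h at 1, 2 and 4 µM, trypsinised, mixed with 0.4% trypan blue (10 µl per 100 µl cells), counted on haemocytometer; percentage dead cells calculated; triplicate samples.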

The subject of test [10] is MDA-MB-231. Nature of the test: Cytotoxicity against human MDA-MB-231 cells assessed as cell viability at 2 to 4 uM after 24 hrs by MTT assay. Type of test: functional, cell-based. The gist of the method: (§2)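 Colo-205 (RPMI, 10% FCS) and MDA-MB-231 (DMEM, 2 mM glutamax, 10% FCS, penicillin/streptomycin) seeded at 1 104 cells/well, 18 h preincubation; fresh medium with compound at 0.5, 1, 2 and 4 µM for 24 h at 37 °C; MTT 2 h, formazan solubilised, OD 570 nm; DMSO ≤0.25%, DMSO-only wells as untreated control.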

The subject of test [11] is COLO 205. Nature of the test: Cytotoxicity against human COLO205 cells assessed as cell viability at 2 to 4 uM after 24 hrs by MTT assay. It counts as functional, cell-based. The gist of the method: as §2
Test [12] has as its system MDA-MB-231. The test is described as follows: Cytotoxicity against human MDA-MB-231 cells assessed as cell viability at <0.5 to 1 uM after 24 hrs by MTT assay. Type of test: functional, cell-based. The gist of the method: as §2
The subject of test [13] is COLO 205. Nature of the test: Cytotoxicity against human COLO205 cells assessed as cell viability at <0.5 to 1 uM after 24 hrs by MTT assay. It counts as functional, cell-based. The essentials:
as §2

Another test has as its system SiHa. The test is described as follows: Growth inhibition of human SiHa cells after 48 hrs by sulforhodamine B assay. Type of test: functional.
In the next test the test system is A549. The test is described as follows: Growth inhibition of human A549 cells after 48 hrs by sulforhodamine B assay. Type of test: functional. The following applies: A549, 48 h.
A further test concerns HOP-62. Nature of the test: Growth inhibition of human HOP62 cells after 48 hrs by sulforhodamine B assay. As to conditions: HOP-62, 48 h. It counts as functional.
In test [14] the test system is COLO 205. The test is described as follows: Growth inhibition of human COLO205 cells after 48 hrs by sulforhodamine B assay. Type of test: functional. As to conditions: COLO 205, 48 h.
Test [15] in a line: Growth inhibition of human DWD cells after 48 hrs by sulforhodamine B assay. Type of test: functional.
The nature of test [16]: Growth inhibition of human Gurav cells after 48 hrs by sulforhodamine B assay. It counts as functional.
For another test, the system named is KB. Nature of the test: Growth inhibition of human KB cells after 48 hrs by sulforhodamine B assay. Type of test: functional.
A further test concerns ZR-75-1. Nature of the test: Growth inhibition of human ZR-75-1 cells after 48 hrs by sulforhodamine B assay. Type of test: functional. As to conditions: ZR-75-1, 48 h.
In test [17] the target is T1, DNA topoisomerase 1 (Homo sapiens) (UniProt P11387).
T1 sequence (whole entry): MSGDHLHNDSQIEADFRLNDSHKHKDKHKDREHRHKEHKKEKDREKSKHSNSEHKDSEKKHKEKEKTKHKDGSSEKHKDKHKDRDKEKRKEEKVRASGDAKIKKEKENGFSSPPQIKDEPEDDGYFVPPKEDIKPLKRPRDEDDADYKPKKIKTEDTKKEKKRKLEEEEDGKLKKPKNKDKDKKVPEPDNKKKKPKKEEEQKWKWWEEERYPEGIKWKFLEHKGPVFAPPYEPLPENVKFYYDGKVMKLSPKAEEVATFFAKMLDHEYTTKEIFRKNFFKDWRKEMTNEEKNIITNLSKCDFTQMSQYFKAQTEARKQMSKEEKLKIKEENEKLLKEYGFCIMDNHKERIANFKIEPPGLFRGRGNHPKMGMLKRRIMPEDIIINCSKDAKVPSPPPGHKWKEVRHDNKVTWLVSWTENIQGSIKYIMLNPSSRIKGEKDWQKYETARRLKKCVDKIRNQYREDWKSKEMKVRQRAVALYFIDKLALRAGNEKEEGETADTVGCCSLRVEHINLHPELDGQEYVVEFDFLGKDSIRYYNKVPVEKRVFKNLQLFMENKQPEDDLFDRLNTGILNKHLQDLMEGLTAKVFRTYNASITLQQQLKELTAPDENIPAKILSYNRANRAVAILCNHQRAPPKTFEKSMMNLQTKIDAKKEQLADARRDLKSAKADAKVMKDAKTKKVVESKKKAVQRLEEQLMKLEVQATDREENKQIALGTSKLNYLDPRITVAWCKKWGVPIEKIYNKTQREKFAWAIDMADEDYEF
The test is described as follows: Inhibition of human topoisomerase 1-mediated relaxation of supercoiled pBR322 DNA at 2 uM after 30 mins by agarose gel electrophoresis. The essentials: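 500 ng supercoiled pBR322 with 0.4 units recombinant human topoisomerase I, compound at 2 µM, 30 min at 37 °C in 10 mM Tris-HCl pH 7.9, 150 mM NaCl, 0.1% BSA, 1 mM spermidine, 5% glycerol; stopped with sarcosyl/dye; relaxation read on 1% agarose gel; camptothecin as reference.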

For test [18], the target named is DNA topoisomerase 2-alpha (Homo sapiens) (UniProt P11388). Nature of the test: Inhibition of human topoisomerase 2alpha-mediated relaxation of supercoiled pBR322 DNA at 2 uM after 30 mins by agarose gel electrophoresis. The gist of the method: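 Purified human topoisomerase IIα (4 units) with 200 ng supercoiled pBR322 and compound at 2 µM, 30 min at 30 °C in 10 mM Tris-HCl pH 7.9, 50 mM NaCl, 5 mM MgCl2, 1 mM EDTA, 1 mM ATP, 15 µg/mL BSA; EDTA-stopped; 1% agarose gel in TAE, ethidium bromide, UV visualisation.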

The subject of a further test is A2780. Nature of the test: Growth inhibition of human A2780 cells after 48 hrs by sulforhodamine B assay. Type of test: functional. As to conditions: A2780, 48 h.
In the next test the test system is MCF7. Nature of the test: Growth inhibition of human MCF7 cells after 48 hrs by sulforhodamine B assay. Type of test: functional. As to conditions: MCF7, 48 h.

Chain of DNA topoisomerase 2-alpha (Homo sapiens) (P11388 whole entry): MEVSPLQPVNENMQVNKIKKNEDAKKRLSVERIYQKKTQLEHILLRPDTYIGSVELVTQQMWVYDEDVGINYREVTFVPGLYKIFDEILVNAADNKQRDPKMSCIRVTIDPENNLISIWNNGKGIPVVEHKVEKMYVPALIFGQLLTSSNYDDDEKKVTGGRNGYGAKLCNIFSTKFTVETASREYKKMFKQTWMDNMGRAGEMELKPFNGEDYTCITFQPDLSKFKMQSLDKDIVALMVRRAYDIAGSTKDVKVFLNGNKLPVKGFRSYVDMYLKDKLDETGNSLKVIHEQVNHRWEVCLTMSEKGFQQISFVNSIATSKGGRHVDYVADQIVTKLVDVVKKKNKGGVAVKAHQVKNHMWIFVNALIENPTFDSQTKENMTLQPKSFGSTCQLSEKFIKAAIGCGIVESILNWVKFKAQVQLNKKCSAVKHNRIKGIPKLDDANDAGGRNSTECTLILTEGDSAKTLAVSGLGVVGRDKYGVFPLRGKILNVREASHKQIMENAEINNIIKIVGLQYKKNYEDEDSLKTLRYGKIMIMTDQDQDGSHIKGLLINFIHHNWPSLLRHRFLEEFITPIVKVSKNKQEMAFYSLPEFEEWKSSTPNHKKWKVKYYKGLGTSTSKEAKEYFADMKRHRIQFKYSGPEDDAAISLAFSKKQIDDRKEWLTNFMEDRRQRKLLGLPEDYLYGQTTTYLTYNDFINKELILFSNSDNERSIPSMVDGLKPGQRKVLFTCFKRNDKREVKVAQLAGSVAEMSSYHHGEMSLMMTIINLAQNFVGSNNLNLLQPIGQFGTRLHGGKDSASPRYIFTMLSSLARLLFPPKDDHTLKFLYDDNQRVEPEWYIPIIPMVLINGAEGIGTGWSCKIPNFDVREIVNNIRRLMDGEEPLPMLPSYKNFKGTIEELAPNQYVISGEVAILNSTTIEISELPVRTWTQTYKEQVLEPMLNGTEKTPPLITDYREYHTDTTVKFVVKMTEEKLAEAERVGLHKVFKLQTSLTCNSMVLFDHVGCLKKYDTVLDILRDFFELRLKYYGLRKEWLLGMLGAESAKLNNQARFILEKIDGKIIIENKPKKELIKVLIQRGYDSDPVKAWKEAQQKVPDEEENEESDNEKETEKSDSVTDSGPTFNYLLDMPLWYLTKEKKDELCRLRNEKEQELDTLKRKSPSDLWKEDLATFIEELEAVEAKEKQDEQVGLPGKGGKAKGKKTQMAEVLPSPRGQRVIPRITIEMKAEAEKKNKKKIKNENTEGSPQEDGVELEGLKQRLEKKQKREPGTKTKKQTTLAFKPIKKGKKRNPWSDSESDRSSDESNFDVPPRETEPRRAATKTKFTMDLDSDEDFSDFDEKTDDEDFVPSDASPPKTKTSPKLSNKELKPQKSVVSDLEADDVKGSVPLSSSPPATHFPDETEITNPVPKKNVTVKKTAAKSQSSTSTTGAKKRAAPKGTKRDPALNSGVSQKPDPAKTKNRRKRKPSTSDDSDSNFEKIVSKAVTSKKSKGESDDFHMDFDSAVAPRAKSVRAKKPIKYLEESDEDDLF

Turning to `COc1cc([C@@H]2c3cc4c(cc3[C@@H](O[C@@H]3O[C@@H]5CO[C@@H](C)O[C@H]5[C@H](O)[C@H]3O)[C@H]3COC(=O)[C@H]23)OCO4)cc(OC)c1O` [ETOPOSIDE], the outcome with COLO 205 [1], with COLO 205 [2], in the test with COLO 205 [3], in the test on COLO 205 [4], with COLO 205 [8] and in the test on COLO 205 [9] was Active. For the same compound, the result in the test on MDA-MB-231 [10] and in the test on COLO 205 [11] was Active. Further, the Activity worked out at 49.63% with COLO 205 [5] and 42.68% with COLO 205 [7]. In addition, the “Percent of cells in S phase” value in the test on COLO 205 [6] came out at 7.36%. The outcome in the test on MDA-MB-231 [12] and with COLO 205 [13] was inactive. The 50% growth inhibitory concentration (GI50) in the test with SiHa was 3.11 µM; with A549 it was 3080 nM; with HOP-62, 800 nM; with COLO 205 [14] it was 130 nM; in test [15], 620 nM; in test [16] it was 510 nM. Also, the GI50 came out at 310 nM in the test on KB and 200 nM with ZR-75-1.
Turning to `COc1cc([C@@H]2c3cc4c(cc3[C@@H](NC(=O)c3ccc(NC(=O)Nc5ccc(Cl)cc5)cc3)[C@H]3COC(=O)[C@H]23)OCO4)cc(OC)c1OC`, the result in the test on COLO 205 [1], in the test with COLO 205 [2], in the test with COLO 205 [3], with COLO 205 [4], with COLO 205 [8] and in the test with COLO 205 [9] was Active. In addition, the result with MDA-MB-231 [10] and in the test on COLO 205 [11] was Active. The inhibition result in [17] was “Active”. In test [18], the “Inhibition of relaxation (qualitative call)” value is “Active”. Further, the Activity in the test on COLO 205 [5] was found to be 17.06%; in the test on COLO 205 [7] it was 78.12%. In addition, the “Percent of cells in S phase” value in the test with COLO 205 [6] was determined as 4.83%. Also, the result in the test with MDA-MB-231 [12] and with COLO 205 [13] was inactive. The GI50 in the test with A2780 is 2200 nM; with A549, 2140 nM; in the test with HOP-62, 170 nM; with COLO 205 [14], 10 nM; in test [15], 100 nM; in [16] it was 1970 nM. The GI50 was 110 nM with MCF7 and 130 nM in the test on ZR-75-1. The GI50 result with SiHa and in the test with KB was “inactive” each time.

The GI50 is the concentration that inhibits growth by half.
